Reference: ChEMBL document CHEMBL4043179, “Triple reuptake inhibitors: Design, synthesis and structure-activity relationship of benzylpiperidine-tetrazoles” (Bioorg Med Chem, 2017)

How the values were obtained:
Type in all cases: cell-based
[1] = biological target: T1, Sodium-dependent dopamine transporter (Homo sapiens, UniProt Q01959); assay: Inhibition of re-uptake of [3H]-DA at human DAT expressed in HEK293 cells by liquid scintillation counting
In short: (§1)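 HEK-293 cells were grown in medium with fetal bovine serum and transfected with human DAT or NET. Uptake of radiolabelled [3H]-DA or [3H]-NE, each at 20 nM in the assay, was measured by liquid scintillation counting. The method follows a literature procedure with slight modification, and reference reuptake inhibitors were run alongside.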

[2] = biological target: T2, Sodium-dependent serotonin transporter (Homo sapiens, UniProt P31645); assay: Inhibition of re-uptake of [3H]-5-HT at human SERT expressed in HEK293 cells by liquid scintillation counting
Target sequence in this assay (P31645 whole entry): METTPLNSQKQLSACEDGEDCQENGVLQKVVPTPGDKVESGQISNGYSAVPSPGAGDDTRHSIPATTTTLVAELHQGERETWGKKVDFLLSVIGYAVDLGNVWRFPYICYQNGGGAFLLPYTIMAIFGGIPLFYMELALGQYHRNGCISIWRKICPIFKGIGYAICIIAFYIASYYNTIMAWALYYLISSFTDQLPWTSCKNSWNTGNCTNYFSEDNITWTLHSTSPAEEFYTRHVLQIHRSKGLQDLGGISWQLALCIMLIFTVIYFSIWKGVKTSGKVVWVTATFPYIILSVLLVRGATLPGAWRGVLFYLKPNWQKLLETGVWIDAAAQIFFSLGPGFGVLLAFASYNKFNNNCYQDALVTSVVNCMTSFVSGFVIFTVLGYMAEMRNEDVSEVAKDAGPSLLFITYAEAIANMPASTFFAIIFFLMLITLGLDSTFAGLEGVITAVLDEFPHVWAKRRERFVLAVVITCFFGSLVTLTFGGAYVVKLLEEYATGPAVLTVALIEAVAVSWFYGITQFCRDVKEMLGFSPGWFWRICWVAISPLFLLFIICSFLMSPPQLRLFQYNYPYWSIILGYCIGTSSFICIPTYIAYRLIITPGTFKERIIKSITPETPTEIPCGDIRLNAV

[3] = biological target: T1, Sodium-dependent dopamine transporter; assay: Inhibition of re-uptake of [3H]-DA at human DAT at 10 uM expressed in HEK293 cells by liquid scintillation counting
[4] = biological target: T2, Sodium-dependent serotonin transporter; assay: Inhibition of re-uptake of [3H]-5-HT at human SERT at 10 uM expressed in HEK293 cells by liquid scintillation counting
Target sequence in this assay (P31645 whole entry, looked up): as the sequence (P31645 whole entry) above

[5] = biological target: T3, Sodium-dependent noradrenaline transporter (Homo sapiens, UniProt P23975); assay: Inhibition of re-uptake of [3H]-NE at human NET expressed in HEK293 cells by liquid scintillation counting; in short: as §1
[6] = biological target: T3, Sodium-dependent noradrenaline transporter; assay: Inhibition of re-uptake of [3H]-NE at human NET at 10 uM expressed in HEK293 cells by liquid scintillation counting

T1 sequence (Q01959 whole entry): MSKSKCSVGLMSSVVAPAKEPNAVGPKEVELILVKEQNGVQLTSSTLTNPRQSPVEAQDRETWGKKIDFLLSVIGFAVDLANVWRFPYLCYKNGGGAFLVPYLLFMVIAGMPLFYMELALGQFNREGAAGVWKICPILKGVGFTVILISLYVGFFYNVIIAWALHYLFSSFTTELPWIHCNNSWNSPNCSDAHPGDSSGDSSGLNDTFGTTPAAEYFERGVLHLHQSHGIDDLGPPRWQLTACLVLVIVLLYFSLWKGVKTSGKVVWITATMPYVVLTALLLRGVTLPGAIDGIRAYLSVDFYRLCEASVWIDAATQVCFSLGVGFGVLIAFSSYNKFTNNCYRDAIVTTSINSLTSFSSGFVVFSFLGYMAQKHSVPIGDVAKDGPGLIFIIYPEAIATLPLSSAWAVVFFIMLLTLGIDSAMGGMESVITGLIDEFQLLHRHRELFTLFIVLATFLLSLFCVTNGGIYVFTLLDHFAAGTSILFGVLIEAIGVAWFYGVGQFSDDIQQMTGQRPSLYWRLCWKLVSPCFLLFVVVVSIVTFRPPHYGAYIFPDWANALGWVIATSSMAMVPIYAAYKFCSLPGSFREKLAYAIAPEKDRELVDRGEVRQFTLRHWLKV
T3 sequence (P23975 whole entry): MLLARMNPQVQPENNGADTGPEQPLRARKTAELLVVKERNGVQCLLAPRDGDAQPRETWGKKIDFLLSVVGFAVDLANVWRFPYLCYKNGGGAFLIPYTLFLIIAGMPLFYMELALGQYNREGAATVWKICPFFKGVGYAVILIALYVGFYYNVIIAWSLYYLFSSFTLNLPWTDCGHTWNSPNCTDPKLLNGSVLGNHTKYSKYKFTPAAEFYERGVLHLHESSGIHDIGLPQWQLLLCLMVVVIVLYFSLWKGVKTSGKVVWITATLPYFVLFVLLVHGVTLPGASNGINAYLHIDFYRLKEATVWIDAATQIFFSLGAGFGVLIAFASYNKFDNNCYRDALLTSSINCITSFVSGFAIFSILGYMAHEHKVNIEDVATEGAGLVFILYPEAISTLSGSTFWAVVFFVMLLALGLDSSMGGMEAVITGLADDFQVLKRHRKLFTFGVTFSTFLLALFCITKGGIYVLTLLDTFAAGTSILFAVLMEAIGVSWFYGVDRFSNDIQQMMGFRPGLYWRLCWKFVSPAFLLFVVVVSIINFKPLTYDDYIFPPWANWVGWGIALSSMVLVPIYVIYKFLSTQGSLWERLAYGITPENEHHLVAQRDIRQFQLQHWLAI

| SMILES | IC50 [1] [µM] | IC50 [2] [µM] | inhibition [3] [%] | inhibition [4] [%] | IC50 [5] [µM] | inhibition [6] [%] |
| --- | --- | --- | --- | --- | --- | --- |
| Clc1ccc(-c2nnnn2CCCN2CCC(Cc3ccccc3)CC2)cc1 | 8.32 | 3.13 | > 55 | > 55 | 2.58 | > 55 |
| Brc1cccc(-c2nnnn2CCCN2CCC(Cc3ccccc3)CC2)c1 | > 10 | > 10 | > 55 | > 55 | 4.34 | > 55 |
| c1ccc(CC2CCN(CCCn3nnnc3-c3ccccc3)CC2)cc1 | 4.02 | 0.88 | > 55 | > 55 | 3.03 | > 55 |
| CC(=O)c1cccc(-c2nnnn2CCN2CCC(Cc3ccccc3)CC2)c1 | 14.6 | 4.05 | > 55 | > 55 | 3.08 | > 55 |
| Clc1cccc(-c2nnnn2CCCN2CCC(Cc3ccccc3)CC2)c1Cl | > 10 | 3.96 | > 55 | > 55 | 3.45 | > 55 |
| Clc1cccc(-c2nnnn2CCCN2CCC(Cc3ccccc3)CC2)c1 | 5.18 | 1.35 | > 55 | > 55 | 3.59 | > 55 |
| c1ccc(CC2CCN(CCCn3nnnc3-c3cccc4ccccc34)CC2)cc1 | 6 | 0.31 | > 55 | > 55 | 2.51 | > 55 |
| Fc1ccc(-c2nnnn2CCCN2CCC(Cc3ccccc3)CC2)cc1 | 3.29 | 2 | > 55 | > 55 | 2.28 | > 55 |
| CC(=O)c1cccc(-c2nnnn2CCCN2CCC(Cc3ccccc3)CC2)c1 | 5.04 | 0.54 | > 55 | > 55 | 3 | > 55 |
| COc1ccc(-c2nnnn2CCCN2CCC(Cc3ccccc3)CC2)cc1 | > 10 | 4.05 | > 55 | > 55 | 5.52 | > 55 |
| O=[N+]([O-])c1ccc(-c2nnnn2CCCN2CCC(Cc3ccccc3)CC2)cc1 | > 10 | 5.25 | > 55 | > 55 | 5.02 | > 55 |
| Brc1ccccc1-c1nnnn1CCCN1CCC(Cc2ccccc2)CC1 | > 10 | 5.13 | > 55 | > 55 | 3.46 | > 55 |
| FC(F)(F)c1cccc(-c2nnnn2CCCN2CCC(Cc3ccccc3)CC2)c1 | 3.74 | 8.81 | > 55 | > 55 | 5.1 | > 55 |
| c1ccc(CC2CCN(CCn3nnnc3-c3cccc4ccccc34)CC2)cc1 | > 10 | > 10 | > 55 | > 55 | > 10 | > 55 |
| Clc1ccccc1-c1nnnn1CCCN1CCC(Cc2ccccc2)CC1 | 6.55 | 1.32 | > 55 | > 55 | 3.96 | > 55 |
| O=[N+]([O-])c1ccc(-c2nnnn2CCN2CCC(Cc3ccccc3)CC2)cc1 | 1.98 | 1.24 | > 55 | > 55 | 1.35 | > 55 |
